Test results: ChEMBL document CHEMBL3992522, “Antileishmanial Activity of Pyrazolopyridine Derivatives and Their Potential as an Adjunct Therapy with Miltefosine” (J Med Chem, 2017)
≈ marks a conversion by molar mass, not a printed value. Calls of active or inactive are those of the source. No cut-off for these calls is given here.

What was measured:
Leishmania donovani [1] = assay: Antileishmanial activity against Leishmania donovani MHOM/IN/80/DD8 amastigote forms harboring luciferase gene infected in mouse J774 cells after 72 hrs by Steady-Glo reagent based two fold dilution assay; format: functional; conditions: MHOM/IN/80/DD8, 72 h
In short: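 Promastigotes or J774-resident amastigotes treated 72 h with six two-fold dilutions from 200 µM down to 6.25 µM. Luciferase RLU fitted by four-parameter Hill non-linear regression to derive the […] inhibitory concentration (MIC).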

Leishmania donovani [2] = assay: Antileishmanial activity against Leishmania donovani MHOM/IN/80/DD8 amastigote forms harboring luciferase gene infected in mouse J774 cells at 6.25 to 12.5 uM up to 4 days by Steady-Glo reagent based luminescence assay; format: functional, cell-based
In short: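 Infected J774 macrophages held at 37 °C with two-fold dilutions from 200 to 6.25 µM. Intracellular amastigote growth followed by luciferase activity in lysed macrophages, expressed as RLU, over time. Three independent experiments.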

[3] = Metabolic stability in mouse liver S9 fractions at 1 mM after 60 mins in presence of NADPH by HPLC method; format: ADME; conditions: read-out: Stability
Liver = assay: Intrinsic clearance in mouse liver S9 fractions assessed per mg protein at 1 mM in presence of NADPH by HPLC method; format: ADME; conditions: s9, 1000 µM
Leishmania donovani [4] = assay: Antileishmanial activity against Leishmania donovani amastigote forms infected in Balb/c mouse assessed as inhibition of parasitic burden in spleen at 100 mg/kg, ip administered for 5 consecutive days measured on day 7 post last treatment by Giemsa staining based assay relative to control; format: functional; conditions: 168 h
Mus musculus [5] = assay: Toxicity in Balb/c mouse infected with Leishmania donovani amastigote forms assessed as changes in body weight at 12.5 to 200 mg/kg, ip administered for 5 consecutive days; format: organism-based; conditions: in vivo
In short: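 L. donovani-infected BALB/c mice (15-day infection, 5 per group) dosed for five consecutive days: test compound 12.5–200 mg/kg i.p. in 8% DMSO, miltefosine orally in TDW, alone or in combination. Body weight followed after treatment.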

Mus musculus [6] = assay: Restoration of T cell proliferation in Balb/c mouse splenocytes infected with Leishmania donovani amastigote forms at 25 mg/kg, ip co-treated with 5 mg/kg, po miltefosine administered for 5 consecutive days measured on day 7 post last treatment followed by soluble Leishmania donovani promastigote antigen-stimulation for 72 hrs by MTT assay relative to control; format: functional
In short: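 Splenocytes from treated infected BALB/c mice (day 4 or 7 post-treatment) isolated by Ficoll gradient, plated at 10^5/well in triplicate in phenol red-free RPMI 1640, stimulated with 5 μg/mL SLA for 72 h at 37 °C, 5% CO2. Proliferation read by MTT (0.5 mg/mL), formazan dissolved in DMSO, OD 540 nm.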

Mus musculus [7] = assay: Increase in IL-12 level in Balb/c mouse splenocytes infected with Leishmania donovani amastigote forms at 25 mg/kg, ip co-treated with 5 mg/kg, po miltefosine administered for 5 consecutive days measured on day 4 post last treatment by sandwich ELISA relative to control; format: functional
In short: (§1)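 Splenocytes (2×10^6) from treated infected BALB/c mice taken on day 4 or 7 post-treatment. Cultured in phenol-red-free RPMI 1640 with 5 μg/mL soluble L. donovani antigen for 72 h at 37 °C, 5% CO2. Supernatant cytokines measured by sandwich ELISA against a standard curve. Mean ± SD, n = 5 mice per group, three independent experiments.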

Mus musculus [8] = assay: Increase in IFN-gamma level in Balb/c mouse splenocytes infected with Leishmania donovani amastigote forms at 25 mg/kg, ip co-treated with 5 mg/kg, po miltefosine administered for 5 consecutive days measured on day 7 post last treatment by sandwich ELISA relative to control; format: functional; in short: as §1
Mus musculus [9] = assay: Decrease in TGFbeta level in Balb/c mouse splenocytes infected with Leishmania donovani amastigote forms at 25 mg/kg, ip co-treated with 5 mg/kg, po miltefosine administered for 5 consecutive days measured on day 7 post last treatment by sandwich ELISA relative to control; format: functional; in short: as §1
Mus musculus [10] = assay: Increase in iNOS mRNA expression level in Balb/c mouse splenocytes infected with Leishmania donovani amastigote forms at 25 mg/kg, ip cotreated with 5 mg/kg, po miltefosine for 5 consecutive days measured on day 4 post last treatment by RT-PCR assay relative to control; format: functional
In short: (§2)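 Infected BALB/c mice dosed for 5 consecutive days (test compound i.p. in 8% DMSO, miltefosine oral), n = 5 per group; splenocytes taken day 4 and day 7 post-treatment. Total RNA extracted and iNOS mRNA quantified by real-time PCR, normalized to mouse β-actin, expressed as fold change over uninfected controls.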

Mus musculus [11] = assay: Increase in iNOS mRNA expression level in Balb/c mouse splenocytes infected with Leishmania donovani amastigote forms at 25 mg/kg, ip cotreated with 5 mg/kg, po miltefosine for 5 consecutive days measured on day 7 post last treatment by RT-PCR assay relative to control; format: functional; in short: as §2
Leishmania donovani [12] = assay: Induction of apoptosis in Leishmania donovani MHOM/IN/80/DD8 promastigote forms assessed as early apoptotic cells at 50 uM after 48 hrs by Annexin V-FITC/propidium iodide staining based flow cytometry (reference value: 7.41%); format: functional
Mus musculus [13] = assay: Increase in iNOS-mediated NO generation in Balb/c mouse splenocytes infected with Leishmania donovani amastigote forms at 25 mg/kg, ip cotreated with 5 mg/kg, po miltefosine for 5 consecutive days measured on day 4 post last treatment followed by soluble Leishmania donovani promastigote antigen-stimulation for 72 hrs by Griess assay relative to control; format: functional
In short: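 Splenocytes from treated infected BALB/c mice (5-day regimen, i.p. test compound, oral miltefosine; n = 5) isolated day 4 and day 7 post-treatment. Cultured in phenol red-free RPMI 1640 with 5 μg/mL SLA for 72 h at 37 °C, 5% CO2. Supernatant nitrite measured by Griess assay at 540 nm against a sodium nitrite standard curve.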

Leishmania donovani [14] = assay: Induction of apoptosis in Leishmania donovani MHOM/IN/80/DD8 promastigote forms assessed as DNA fragmentation at IC50 after 48 hrs by propidium iodide staining based TUNEL assay; format: functional
In short: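 DNA fragmentation detected by TUNEL under fluorescence and phase-contrast microscopy, with counts of TUNEL-positive cells; three independent experiments.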

Leishmania donovani [15] = assay: Induction of apoptosis in Leishmania donovani MHOM/IN/80/DD8 promastigote forms assessed as cell rounding at 50 uM after 48 hrs by propidium iodide staining based fluorescent microscopic method; format: functional
[16] = Apparent volume of distribution in Swiss mouse at 50 mg/kg, po by LC-MS/MS analysis; format: ADME, organism-based; conditions: in vivo
Leishmania donovani [17] = assay: Antileishmanial activity against Leishmania donovani amastigote forms infected in Balb/c mouse assessed as inhibition of parasitic burden in spleen at 25 mg/kg, ip administered for 5 consecutive days measured on day 7 post last treatment by Giemsa staining based assay relative to control; conditions: 168 h
Mus musculus [18] = assay: Restoration of T cell proliferation in Balb/c mouse splenocytes infected with Leishmania donovani amastigote forms at <25 mg/kg, ip administered for 5 consecutive days measured on day 4 and 7 post last treatment followed by soluble Leishmania donovani promastigote antigen-stimulation for 72 hrs by MTT assay relative to control

Q: What does the source list for `COc1ccc(C2C3=C(CCC3=O)Nc3c2c(-c2c[nH]c4ccccc24)nn3-c2ccc(Cl)c(Cl)c2)cc1OC` (centres undefined)?
A: MIC (Leishmania donovani [1]): 50 µM (≈ 28.6 µg/mL); Activity (Leishmania donovani [2]): Active; remaining at 1 h, 1000 µM [3]: 45%; CLH (Liver): 27.47 µL/min; inhibition in vivo at 100 mg/kg (Leishmania donovani [4]): 90%; Activity (Mus musculus [5]): Non-Toxic; fold change (FC) (Mus musculus [6]): 8.4; fold change (FC) (Mus musculus [7]): 12.7; fold change (FC) (Mus musculus [8]): 8.5; inhibition (INH) (Mus musculus [9]): 93%; fold change (FC) (Mus musculus [10]): 11.8; fold change (FC) (Mus musculus [11]): 8.5; Activity (Leishmania donovani [12]): 11.6%; fold change (FC) (Mus musculus [13]): 5.6; Activity (Leishmania donovani [14]): Active; Activity (Leishmania donovani [15]): Active; Vd/F [16]: 19.6 L/kg; inhibition in vivo at 25 mg/kg (Leishmania donovani [17]): > 59%; fold change (FC) (Mus musculus [18]): 2.2 - 3.4
